Only some compounds are listed: those with a hit (about 2% of all), similar ones and a draw of the others.
IMP-1 inhibitor: IMP-1 metallo-beta-lactamase inhibitors, primary screen, biochemical, epi-absorbance readout, Pseudomonas aeruginosa enzyme; metallo-beta-lactamase IMP-1 (Pseudomonas aeruginosa); actives 0.45% (n = 290,000); inhibition, % at 5.6 µM; purified IMP-1, nitrocefin hydrolysis, epi-absorbance fluorescence;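 active = inhibition above the mean plus 3 SD of all compounds in the same screening run, cut at about 4.5% in these data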;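 note: 0% = IMP-1 with DMSO and 100% = DMSO wells lacking enzyme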
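System – purified recombinant IMP-1 beta-lactamase · Input – IMP-1 dispensed at 0.2 nM · Timing – 15 min preincubation plus 25 min reaction at 25 °C · Signal – Epi-absorbance fluorescence, 480 nm excitation, 530 nm emission · Measure – percent IMP-1 inhibition derived from blank-referenced optical density · Controls – Enzyme-plus-DMSO low control, enzyme-free DMSO high control · Replication – singlicate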
PvdQ acylase: P. aeruginosa PvdQ acylase inhibitors, primary screen, biochemical, fluorescence, plate reader and imaging, single point | purified PvdQ acylase | inhibition, % at 10 µM | actives 0.063% (n = 340,000) | PvdQ acylase [Pseudomonas aeruginosa LESB58]; in the data active = inhibition above about 30%, passing the limit was not always enough;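 note: 0% = vehicle neutral wells and 100% = reference inhibitor wells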
VIM-2 inhibitor: VIM-2 metallo-beta-lactamase inhibitors, primary screen, biochemical, epi-absorbance readout, Pseudomonas aeruginosa enzyme; purified VIM-2, nitrocefin hydrolysis, epi-absorbance fluorescence; inhibition, % at 5.6 µM; actives 0.89% (n = 290,000); AID 1527, 2009;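 active = inhibition above the mean of all tested compounds plus 3 SD, cutoff set per screening run, cut at about 7.5% in these data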;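 note: red hydrolysis product quenches plate fluorescence so inhibitors raise well fluorescence; 0% = enzyme with DMSO and 100% = DMSO without enzyme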
HKDC1 inh: HKDC1 hexokinase inhibitors, primary screen, biochemical, fluorescence, uHTS; inhibition, % at 20 µM; actives 0.16% (n = 340,000); recombinant HKDC1, G6PDH/diaphorase resazurin coupled fluorescence;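 active = inhibition above about 35% when tested at 20 µM, limit read from the data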;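 note: plate controls were DMSO wells with enzyme for no effect and DMSO wells lacking enzyme for full effect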
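Material: recombinant HKDC1 hexokinase; Amount: HKDC1 at 5 µg/mL; Medium: Tris pH 8.0 buffer with MgCl2, Tween-20, BSA, BME; Schedule: 90 min reaction incubation at room temperature, dark; Technique: coupled resazurin fluorescence, excitation 525 nm, emission 613 nm.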
ATG4B inh: ATG4B protease inhibitors, primary screen, biochemical, fluorescence, uHTS; inhibition, % at 8.33 µM; ATG4B cleavage of LC3-PLA2, NBD-HPC fluorescence, 1 h; Cysteine protease ATG4B (Homo sapiens), Q9Y4P1; AID 504462, 2011; actives 0.51% (n = 340,000); in the data active = inhibition above about 40%
Target sequence (Q9Y4P1 whole entry, looked up): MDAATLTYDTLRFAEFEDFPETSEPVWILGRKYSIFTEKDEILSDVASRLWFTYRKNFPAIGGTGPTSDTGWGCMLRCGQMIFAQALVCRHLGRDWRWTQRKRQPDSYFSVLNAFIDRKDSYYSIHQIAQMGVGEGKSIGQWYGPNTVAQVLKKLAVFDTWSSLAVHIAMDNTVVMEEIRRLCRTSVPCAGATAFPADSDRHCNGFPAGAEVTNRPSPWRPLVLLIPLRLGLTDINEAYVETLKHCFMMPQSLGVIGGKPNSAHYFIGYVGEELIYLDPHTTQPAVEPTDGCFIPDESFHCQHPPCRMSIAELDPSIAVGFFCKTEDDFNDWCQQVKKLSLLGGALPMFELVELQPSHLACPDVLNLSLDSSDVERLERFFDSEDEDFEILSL
MIN6 prolif: inducers of MIN6 beta-cell proliferation, primary screen, ATP luminescence, uHTS. proliferation, % at 10 µM. actives 0.29% (n = 330,000). MIN6 cells proliferation, ATPlite luminescence, 48 h; cells starved in 0.2% serum; 100% = growth in 10% serum;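 active = compounds whose signal lies at least 3.5 SD above the mean of all wells on their plate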;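 note: 0% = DMSO-treated cells in low-serum medium and 100% = 10% serum control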
An asterisk follows results filed as active; . = no result shown.

SMILES	IMP-1 inhibitor	PvdQ acylase	VIM-2 inhibitor	HKDC1 inh	ATG4B inh	MIN6 prolif
Cn1c(-c2ccc3c(c2)OCO3)c(C(=O)O)c(=O)c2ccccc21	-1	-11	11*	-3	-3	1
Cc1oc2c(cc(NS(=O)(=O)c3ccc(Cl)cc3)c3ccccc32)c1C(=O)O	2	-11	0	20	-6	-3
O=C(CCN1C(=O)C2C3C=CC(C4CC34)C2C1=O)Nc1ccc(Cl)cc1O (stereo not drawn)	13*	-12	-3	1	-8	-1
Cc1cc2ccccc2n2c(SCC(=O)N3CCOCC3)nnc12	-4	-8	8.0*	-2	5	0
O=C(Nc1ccc(-c2cn3ccccc3n2)cc1)c1cccs1	6.4*	1	-4	1	-4	-6
COc1ccc(OC)c(C2=Nn3c(nnc3-c3ccco3)SC2)c1	-3	17	6	0	-4	2
COc1ccc(OC)c(-c2cc(C(=O)NCCCn3ccnc3)no2)c1	0	-7	8.4*	-12	-10	-1
CCCNCC(O)Cn1c2ccccc2n2c(=O)cc(C)c(C#N)c12 (stereo not drawn)	0	-12	8.5*	-9	-9	-7
CNC(=O)c1c(O)c2cccc3c2n(c1=O)CCC3	-3	-12	9.5*	-4	2	-5
C=CCOC(=O)/C=C/C(=O)NC(N)=O	-2	3	-2	-3	1	11*
CCNc1ccc(C(=O)NN=C2CCCC2)cc1[N+](=O)[O-]	-5	-1	-6	-3	3	2
CCN(CC)c1ccc(-c2sc(Nc3ccccc3)n[n+]2-c2ccc(F)cc2)cc1	5.0*	-28	3	2	21	-9
CSc1nnc(-c2cccc(NC(=S)NN)c2)o1	-4	3	9.7*	-8	10	-1
COc1ccc(CC(=O)Nc2ccc(-c3cn4ccccc4n3)cc2)cc1	-1	-6	-4	-7	1	-2
Cc1ccc(/C=C2\Oc3c(ccc(O)c3CN3CCN(C)CC3)C2=O)cc1	1	-8	9.5*	11	-9	-1
O=C(O)C/C(=C\c1cc2c(cc1Br)OCO2)c1nc2ccccc2s1	-4	9	8.8*	4	-5	-2
O=C(CSc1nnc2ccc3ccccc3n12)N1CCOCC1	-1	-12	2	2	3	5
CC(C)Oc1cccc(C(=O)NC(=S)Nc2cccc(NC(=O)c3ccccc3Cl)c2)c1	-3	-11	-1	8	-12	0
COCCNC(=S)N1CCCC(CO)C1 (stereo not drawn)	-5	-4	-2	1	-6	0
O=c1c2ccccc2nc(SCc2ccc([N+](=O)[O-])cc2)n1-c1ccc(Cl)cc1	-4	-5	-2	0	-3	-2
Cc1c(-n2c(-c3ccccc3Cl)n[nH]c2=S)c(=O)n(-c2ccccc2)n1C	-5	-9	74*	1	-27	-1
O=C1/C(=C/C=C/c2ccccc2)Oc2c1ccc(O)c2CN1CCN(CCO)CC1	-1	1	-2	-3	-7	-5
CCC(C)(C)NC(=O)C(c1ccc(C)o1)N(Cc1cccs1)C(=O)Cn1nnc2ccccc21 (stereo not drawn)	10.0*	-11	-4	-10	-2	4
CCNC(=O)NC(=O)COC(=O)c1ccccc1SCC(=O)NC(=O)NCC	4	-30	11*	-1	7	-1
COc1ccc(C2CN=NC2C(=O)c2ccccc2)cc1 (stereo not drawn)	1	-5	-3	0	5	.
CCN1CCN(Cc2c(O)ccc3c2O/C(=C\c2ccc(C)cc2)C3=O)CC1	2	-6	8.8*	3	1	-2
S=c1[nH]nc(-c2ccccc2Cl)n1Cc1ccccc1	-3	-15	1	-8	-10	7

Bioassay records: PubChem BioAssay, several laboratories
